# BindingDB's records for doi:10.1021/jm050851n (University of Arizona, 2006)
# Molecular target: Mu-type opioid receptor (Rattus norvegicus, UniProt P33535)
# Experiment: Displacement of [3H]DAMGO from rat mu opioid receptor expressed in HN9.10 cells
# Method in brief: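 Membranes from stably transfected HN9.10 neuroblastoma cells in 50 mM Tris pH 7.4 with bacitracin, bestatin, captopril, PMSF and 1 mg/mL BSA. 50 µg membrane, 10 test concentrations, 1.0 nM [3H]DAMGO (Kd level). Nonspecific binding defined with 10 µM naloxone. Duplicates, 3 h at 25 °C, filtration, scintillation counting. Ki from IC50 by Cheng–Prusoff; at least two independent experiments.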
# Chain of Mu-type opioid receptor (P33535 whole entry): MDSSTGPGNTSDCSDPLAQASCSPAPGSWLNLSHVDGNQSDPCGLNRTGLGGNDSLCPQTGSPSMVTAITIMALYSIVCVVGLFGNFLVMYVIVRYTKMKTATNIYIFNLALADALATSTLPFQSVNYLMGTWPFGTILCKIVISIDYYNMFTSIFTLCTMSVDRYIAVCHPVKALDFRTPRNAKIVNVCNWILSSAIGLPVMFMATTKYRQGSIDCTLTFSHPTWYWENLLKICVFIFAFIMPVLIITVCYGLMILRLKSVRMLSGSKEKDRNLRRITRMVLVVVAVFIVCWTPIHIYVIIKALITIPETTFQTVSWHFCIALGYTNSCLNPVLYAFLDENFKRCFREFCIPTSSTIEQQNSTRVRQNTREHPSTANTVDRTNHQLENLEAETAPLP
smiles,measurement,value
CC(=O)N[C@@H](Cc1c[nH]c2ccccc12)C(=O)N[C@@H](CCCCNC(=O)Nc1ccccc1Cl)C(=O)N[C@@H](CC(=O)O)C(=O)N(C)[C@@H](Cc1ccccc1)C(=O)NNC(=O)[C@H](Cc1ccccc1)NC(=O)CNC(=O)[C@@H](C)NC(=O)[C@@H](N)Cc1ccc(O)cc1 [H-Tyr-D-Ala-Gly-Phe-NH-NH-(NMe)Phe-Asp-Lys(Cpac)-Trp-Ac],EC50,14 nM
